Compound activity: PubChem BioAssay, several laboratories
NPY-Y2 antag: antagonists of human neuropeptide Y receptor Y2. P49146. NPY-Y2 expressing cells, antagonist mode. inhibition, % at 2.7 µM. 0.99% of 140,000 active
NPY1 pot ag: potentiates or activates human NPY-Y1 receptor; 0.37% of 220,000 active; NPY-Y1 expressing cells, potentiator/agonist activation; AID 1304; activation, % at 3.6 µM; P25929; in the data active = activation above about 33%, passing the limit was not always enough;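 also: cells stimulated with NPY at EC10 then isoproterenol at EC100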
Target sequence (P25929 whole entry, looked up): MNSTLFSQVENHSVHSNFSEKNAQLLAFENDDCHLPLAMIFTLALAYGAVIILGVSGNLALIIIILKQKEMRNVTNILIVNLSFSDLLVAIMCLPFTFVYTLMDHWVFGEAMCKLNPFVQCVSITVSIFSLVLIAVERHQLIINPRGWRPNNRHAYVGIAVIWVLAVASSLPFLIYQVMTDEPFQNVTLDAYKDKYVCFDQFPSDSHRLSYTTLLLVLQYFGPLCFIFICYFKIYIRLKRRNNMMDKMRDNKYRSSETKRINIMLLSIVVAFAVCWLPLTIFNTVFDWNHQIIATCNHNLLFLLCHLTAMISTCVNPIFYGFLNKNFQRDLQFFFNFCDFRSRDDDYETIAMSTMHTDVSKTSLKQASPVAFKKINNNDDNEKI
NPY-Y2 PAM-ag: potentiates or activates human NPY-Y2 receptor; P49146; cells expressing NPY-Y2, potentiator/agonist read-out; activation, % at 3.6 µM; 0.45% of 220,000 active; in the data active = activation above about 27%;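 also: cells stimulated with NPY near EC25 plus isoproterenol at EC100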
EP2 modulator: modulators of human EP2 prostaglandin E2 receptor. P43116. EP2-expressing cells, cAMP HTRF FRET, PGE2 co-stimulation. induction, % at 25 µM. 0.83% of 260,000 active. AID 940;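 active = compounds whose cAMP rise, as percent of the full-agonist control response, exceeds 60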;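 also: rat C6 glioma line stably carrying human EP2 under a CMV promoter; the protocol text gives 20 µM as final concentration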
Target sequence (P43116 whole entry, looked up): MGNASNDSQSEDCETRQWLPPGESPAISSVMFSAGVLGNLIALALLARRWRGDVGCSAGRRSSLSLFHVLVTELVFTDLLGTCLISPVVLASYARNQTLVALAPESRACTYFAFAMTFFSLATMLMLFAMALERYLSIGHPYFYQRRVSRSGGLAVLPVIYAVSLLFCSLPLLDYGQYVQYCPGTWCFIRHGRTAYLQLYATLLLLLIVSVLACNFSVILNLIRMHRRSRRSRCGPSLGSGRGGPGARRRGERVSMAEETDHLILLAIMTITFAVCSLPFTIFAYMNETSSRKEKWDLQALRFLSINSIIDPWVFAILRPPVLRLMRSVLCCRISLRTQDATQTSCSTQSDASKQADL
EP2 antag: EP2 receptor (human) inhibition | 0.52% of 260,000 active | C6 glioma cells expressing human EP2, cAMP TR-FRET; cells stimulated with saturating PGE2 | inhibition, % at 25 µM | P43116;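 active = percent inhibition above 40 after rounding to a whole number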;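 also: rat C6 glioma host cells with rolipram phosphodiesterase inhibitor present; the protocol text gives 20 µM as final concentration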
NPY Y1 blocker: antagonists of human neuropeptide Y receptor Y1; P25929; HEK293-CNG Y1 cells, membrane potential fluorescence; NPY at EC95, then isoproterenol; inhibition, % at 3.6 µM; 1% of 200,000 active;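 active = inhibition above the campaign mean inhibition of all tested compounds plus 3 SD, cut at about 20% in these data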
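Assay system: HEK293 Y1/CNG channel cell line; Doses: single compound dose of 3.6 µM, 0.4% DMSO; Timing: dye 3 h, compound 60 min room temperature, stimulation 45 min; Technique: Membrane-potential fluorescent dye readout; Measure: % inhibition of NPY effect.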
NPY1 antag conf: confirmation of human neuropeptide Y receptor Y1 antagonists; shares compounds with NPY Y1 blocker; HEK293-CNG NPY-Y1, membrane potential fluorescence, cAMP; NPY challenge against isoproterenol-raised cAMP; inhibition, % at 3.6 µM; 21% of 1,200 active; in the data active = inhibition above about 20%
NPY2 antag ctr: counter-screen for NPY-Y1 antagonists: human NPY-Y2 antagonism | shares compounds with NPY Y1 blocker | HEK293 NPY-Y2 CNG membrane potential fluorescence; cells given NPY, then isoproterenol | inhibition, % at 3.6 µM | 28% of 1,200 active
Each line names hits and unclear results; the compound was inactive in the other large screens (follow-up assays come after a bar, where shown). Rows were chosen to be rich in hits. Some 2.8% of all compounds tested hit in one or more screens of this group. Rule as the data show it, unless noted: active = inhibition above about 17%; inactive = the rest.

CCCOC(=O)c1ccc(NC(=O)c2c(O)c3ccccc3n(CC)c2=O)cc1	none (no result: NPY-Y2 antag, NPY1 pot ag, NPY-Y2 PAM-ag, NPY Y1 blocker)
CCN(CC)S(=O)(=O)c1cc(NC(=O)COc2ccc(C#N)cc2OC)ccc1C	NPY Y1 blocker 24 | NPY1 antag conf inactive | NPY2 antag ctr 29
O=C(O)CCc1ccc(-c2ccc(Br)cc2)o1	NPY Y1 blocker 23 | NPY1 antag conf inactive | NPY2 antag ctr inactive
OC1CCN(Cc2nnnn2Cc2ccccc2)CC1	none (no result: NPY-Y2 antag, NPY1 pot ag, NPY-Y2 PAM-ag, NPY Y1 blocker)
Cc1ccc2nc3c(cc(C(=O)NCC4CCCO4)c(=N)n3Cc3ccccc3)c(=O)n2c1 (configuration not stated)	none (no result: NPY-Y2 antag, NPY1 pot ag, NPY-Y2 PAM-ag, NPY Y1 blocker)
Cc1ccc2cc3c(N)c(C(=O)Nc4nc(C)cs4)sc3nc2c1	none (no result: NPY-Y2 antag, NPY1 pot ag, NPY-Y2 PAM-ag, NPY Y1 blocker)
O=C(Nc1ccccc1N1CCN(c2ccccc2)CC1)c1ccccc1F	NPY Y1 blocker 36 (no result: NPY-Y2 antag) | NPY1 antag conf inactive | NPY2 antag ctr inactive
Cc1ccc(C(=O)CSc2ccc(-c3ccccc3)nn2)cc1	none
COc1ccc(CN2C(=O)c3ccccc3C2C(=O)NC2CCCCCC2)c(OC)c1 (configuration not stated)	NPY Y1 blocker 24 (no result: NPY-Y2 antag) | NPY1 antag conf inactive | NPY2 antag ctr inactive
CCC(C)(C(=O)NC1CCCCC1)N(Cc1cccs1)C(=O)c1ccccn1 (configuration not stated)	NPY Y1 blocker 22 (no result: NPY-Y2 antag) | NPY1 antag conf inactive | NPY2 antag ctr inactive
CC1CCCC(NC(=O)CSc2ccc(F)cc2)C1C (configuration not stated)	NPY Y1 blocker 67 (no result: NPY-Y2 antag) | NPY1 antag conf inactive | NPY2 antag ctr inactive
CC(C)(C)C(=O)Nc1cc2nn(-c3ccccc3)nc2cc1Cl	NPY Y1 blocker 20 | NPY1 antag conf inactive | NPY2 antag ctr inactive
COc1cc(N2CCOCC2)ccc1CN1CCC(O)(c2ccccc2F)CC1	none (no result: NPY-Y2 antag, NPY1 pot ag, NPY-Y2 PAM-ag, NPY Y1 blocker)
Cc1ccccc1NC(=O)/C(=C/c1ccco1)c1ccccc1	none
COC(=O)c1[nH]c2c(c1C)C(=O)CC(c1ccccc1)C2 (configuration not stated)	none
COc1cccc(C(=O)NC2CCCC2)c1	none (no result: NPY-Y2 antag)
Cc1ccc(C(C(=O)NC2CCCCC2)N(Cc2ccccc2)C(=O)c2csnn2)o1 (configuration not stated)	none (no result: NPY-Y2 antag, NPY1 pot ag, NPY-Y2 PAM-ag, NPY Y1 blocker)
O=C(Nc1cccn(Cc2c(Cl)cccc2Cl)c1=O)c1ccc(Cl)cc1Cl	none
O=C(NC1CCCCC1)C(c1ccncc1)N(Cc1ccc2c(c1)OCO2)C(=O)c1cnsn1 (configuration not stated)	NPY Y1 blocker 25 | NPY1 antag conf 28 | NPY2 antag ctr inactive
CCOC(=O)C(=CNc1cc(C)nn1-c1ccc(Cl)cc1)C(=O)OCC	NPY Y1 blocker 24 | NPY1 antag conf 21 | NPY2 antag ctr inactive
O=C(CSc1nc2ccccc2n1Cc1ccccc1)Nc1ccc2c(c1)OCCO2	none (no result: NPY-Y2 antag, NPY1 pot ag, NPY-Y2 PAM-ag, NPY Y1 blocker)
CN(C)CCCN(Cc1ccco1)Cc1cncc2c(Cl)[nH]nc12	none (no result: NPY-Y2 antag, NPY1 pot ag, NPY-Y2 PAM-ag, NPY Y1 blocker)
CCOC(=O)C(=CNc1ccc(Cl)cn1)C(=O)OCC	none (no result: NPY-Y2 antag, NPY Y1 blocker)
Cc1nc2c(C(=O)N3CCN(c4ccccn4)CC3)cnn2c(C)c1Cc1cccc(Cl)c1	NPY Y1 blocker 31 | NPY1 antag conf inactive | NPY2 antag ctr inactive
N#Cc1sc2nc(-c3ccccc3)cc(-c3ccco3)c2c1N	none
CC(C)(C)NCC(=O)N/N=C/c1ccc(OCc2ccccc2)cc1	NPY Y1 blocker 25 (no result: NPY-Y2 antag) | NPY1 antag conf 21 | NPY2 antag ctr 31
CCn1c(=O)cc(SCC(=O)N2CCN(c3ccccc3F)CC2)c2ccccc21	NPY Y1 blocker 24 | NPY1 antag conf inactive | NPY2 antag ctr inactive
COCCCN1CCN(C2Cc3ccccc3Sc3ccc(Cl)cc32)CC1 (configuration not stated)	NPY Y1 blocker 26 | NPY1 antag conf inactive | NPY2 antag ctr inactive
O=C(NCc1cccnc1)/C(=C/c1ccc(-c2ccc(Cl)cc2)o1)S(=O)(=O)c1ccccc1	NPY Y1 blocker 25 | NPY1 antag conf inactive | NPY2 antag ctr 22
CCOc1cc(/C=N/n2nnnc2N)ccc1OCc1c(C)no[n+]1[O-]	NPY Y1 blocker 21 | NPY1 antag conf inactive | NPY2 antag ctr inactive
COc1ccc(N(C)S(=O)(=O)c2cccc(C(=O)NC3CCCCCC3)c2)cc1	NPY Y1 blocker 39 (no result: NPY-Y2 antag) | NPY1 antag conf inactive | NPY2 antag ctr inactive
O=C(Cn1nnc(-c2ccc(F)cc2)n1)NC1CCCC1	none (no result: NPY-Y2 antag, NPY1 pot ag, NPY-Y2 PAM-ag, NPY Y1 blocker)
CCc1ccc2nc(NC(=O)CCCc3cccs3)sc2c1	NPY Y1 blocker 24 (no result: EP2 antag) | NPY1 antag conf inactive | NPY2 antag ctr inactive
CCC(C)(C(=O)NC1CCCC1)N(Cc1ccco1)C(=O)Cc1cccs1 (configuration not stated)	NPY Y1 blocker 49 | NPY1 antag conf 22 | NPY2 antag ctr inactive
FC(F)(F)c1ccc(/C=N/NC(=S)NC2CCCCC2)cc1	none (no result: NPY-Y2 antag)
Cc1nnc(SCC(=O)c2ccc(Br)cc2)s1	none (no result: NPY-Y2 antag)
Cc1cc(Nc2ccc([N+](=O)[O-])cc2)nc2ccccc12	NPY Y1 blocker 24 (no result: NPY-Y2 antag) | NPY1 antag conf inactive | NPY2 antag ctr inactive
COc1ccc(N(C)S(=O)(=O)c2cccc(C(=O)NC3CCC(C)CC3)c2)cc1 (configuration not stated)	NPY Y1 blocker 46 (no result: NPY-Y2 antag) | NPY1 antag conf 27 | NPY2 antag ctr inactive
COc1ccc(/C=N/NC(=O)c2cccc(OC(F)(F)C(F)F)c2)c(OC)c1OC	none
C=CCN(C(=O)CSc1nc2c(sc3ccccc32)c(=O)n1CCN(CC)CC)c1ccccc1	NPY Y1 blocker 23 (no result: NPY-Y2 antag) | NPY1 antag conf 44 | NPY2 antag ctr 65
COc1ccc(CN(C(=O)c2nsc(Cl)c2Cl)C(C(=O)NC2CCCCC2)c2ccc(OC)cc2)cc1 (configuration not stated)	NPY Y1 blocker 22 | NPY1 antag conf inactive | NPY2 antag ctr inactive
CC1CCCCN1Cn1nc2c3ccccc3ncn2c1=O (configuration not stated)	none (no result: NPY-Y2 antag, NPY1 pot ag, NPY-Y2 PAM-ag, EP2 antag, NPY Y1 blocker)
CC(OC(=O)CC(NC(=O)c1ccccc1Cl)c1ccccc1)C(=O)Nc1cccc(Cl)c1Cl (configuration not stated)	NPY Y1 blocker 30 | NPY1 antag conf 27 | NPY2 antag ctr 17
O=C(CN1C(=O)c2ccccc2S1(=O)=O)Nc1cccc2ccccc12	none (no result: NPY-Y2 antag, NPY1 pot ag, NPY-Y2 PAM-ag, NPY Y1 blocker)
CCOc1ccc2nc(N3C(=O)C(O)=C(C(=O)c4ccco4)C3c3ccco3)sc2c1 (configuration not stated)	none (no result: NPY-Y2 antag, NPY1 pot ag, NPY-Y2 PAM-ag, NPY Y1 blocker)
CC(/C=C/c1ccc2c(c1)OCO2)=N\NC(=O)c1ccccc1	NPY Y1 blocker 24 (no result: NPY-Y2 antag) | NPY1 antag conf inactive | NPY2 antag ctr inactive
Cc1cccc(C2(c3cccc(C)c3)CC2C(=O)NCC2CCCO2)c1 (configuration not stated)	none
CCOC(=O)/C(=N/Nc1ccccc1OC)N1CCCc2ccccc21	none (no result: NPY-Y2 antag, NPY Y1 blocker)
CC(C)CCNC(=S)Nc1ccc(Br)cc1	none
